≈ marks a conversion by molar mass, not a printed value.
Legend:
[1] = target: T1, Bromodomain-containing protein 2 (Homo sapiens, UniProt P25440); test: Inhibition of 6His-Thr-BRD2 (1 to 473 residues) BD2 domain Y386A or Y113A mutant (unknown origin) incubated for 30 mins by TR-FRET assay
[2] = Oral bioavailability in Wistar Han rat at 3 mg/kg measured upto 24 hrs by LC-MS/MS analysis; format: ADME, organism-based; settings: in vivo
In short: (§1)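 Three naive male Wistar Han rats dosed by oral gavage at target 3 mg/kg, suspended in 1% (w/v) methylcellulose aq at 0.6 mg/mL. Serial 25 μL blood samples via tail vein up to 24 h; parent compound by LC-MS/MS (LLQ 1 ng/mL) against standards in control blood; non-compartmental PK analysis.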

[3] = Volume of distribution at steady state in Wistar Han rat at 1 mg/kg, iv measured upto 7 hrs by LC-MS/MS analysis; format: ADME, organism-based; settings: in vivo, read-out: Vdss
In short: (§2)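 Surgically cannulated male Wistar Han rats (femoral vein dosing, jugular vein sampling), given 1 h iv infusion at target 1 mg/kg, 0.2 mg/mL in DMSO/10% (w/v) Kleptose HPB in saline (2:98 v/v); n = 1. Serial 25 μL blood samples predose to 7 h; parent compound by LC-MS/MS (LLQ 1−2 ng/mL); non-compartmental analysis of blood concentration−time profiles.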

[4] = target: Voltage-gated inwardly rectifying potassium channel KCNH2 (Homo sapiens, UniProt Q12809); test: Inhibition of human ERG
Sequence of Voltage-gated inwardly rectifying potassium channel KCNH2 (Q12809 whole entry): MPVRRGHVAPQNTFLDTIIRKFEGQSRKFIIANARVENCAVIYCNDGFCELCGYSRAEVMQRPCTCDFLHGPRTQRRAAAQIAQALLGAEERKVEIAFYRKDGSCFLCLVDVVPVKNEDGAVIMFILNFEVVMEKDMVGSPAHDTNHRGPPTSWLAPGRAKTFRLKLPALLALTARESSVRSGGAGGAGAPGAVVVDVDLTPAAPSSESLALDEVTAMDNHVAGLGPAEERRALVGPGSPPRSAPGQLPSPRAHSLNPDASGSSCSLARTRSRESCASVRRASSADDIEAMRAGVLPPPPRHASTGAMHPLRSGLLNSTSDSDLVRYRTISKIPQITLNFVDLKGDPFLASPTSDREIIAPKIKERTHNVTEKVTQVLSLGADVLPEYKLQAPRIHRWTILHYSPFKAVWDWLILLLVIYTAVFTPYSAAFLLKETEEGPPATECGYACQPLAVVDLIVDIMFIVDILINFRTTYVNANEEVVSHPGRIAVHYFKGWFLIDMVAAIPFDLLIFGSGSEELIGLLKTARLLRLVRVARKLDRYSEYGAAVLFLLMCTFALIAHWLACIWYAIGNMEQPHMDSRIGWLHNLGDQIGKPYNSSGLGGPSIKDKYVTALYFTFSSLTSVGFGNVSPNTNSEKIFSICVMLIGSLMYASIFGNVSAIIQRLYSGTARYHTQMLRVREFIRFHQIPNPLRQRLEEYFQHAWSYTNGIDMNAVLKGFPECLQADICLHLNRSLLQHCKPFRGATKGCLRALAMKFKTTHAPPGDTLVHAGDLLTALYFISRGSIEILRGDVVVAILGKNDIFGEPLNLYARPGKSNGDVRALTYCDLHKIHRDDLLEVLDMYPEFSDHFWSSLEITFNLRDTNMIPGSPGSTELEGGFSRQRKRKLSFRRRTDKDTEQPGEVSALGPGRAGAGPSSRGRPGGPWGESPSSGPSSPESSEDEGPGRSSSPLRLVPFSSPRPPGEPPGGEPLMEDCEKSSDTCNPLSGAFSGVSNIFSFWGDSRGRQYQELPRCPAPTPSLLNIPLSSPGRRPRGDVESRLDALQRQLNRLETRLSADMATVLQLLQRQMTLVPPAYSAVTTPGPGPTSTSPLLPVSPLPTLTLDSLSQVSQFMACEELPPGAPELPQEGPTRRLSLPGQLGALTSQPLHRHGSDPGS

[5] = Dose normalized AUC in Wistar Han rat at 3 mg/kg, po measured upto 24 hrs by LC-MS/MS analysis; format: ADME, organism-based; settings: in vivo; in short: as §1
[6] = Half life in Wistar Han rat at 1 mg/kg, iv measured upto 7 hrs by LC-MS/MS analysis; format: ADME, organism-based; settings: in vivo; in short: as §2
[7] = Metabolic stability in rat Hepatocyte assessed as intrinsic clearance at 0.5 uM incubated for 60 mins by LC-MS/MS analysis; format: ADME, tissue-based; settings: hepatocytes, 1 h
Blood = test: Inhibition of LPS-stimulated MCP-1 production in human whole blood incubated for 24 hrs by mesoscale assay; format: functional, tissue-based
In short: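 Sodium-heparinized human whole blood preincubated 30 min with compound (DMSO dilutions, 140× stocks) at 37 °C, 5% CO₂, then stimulated with Salmonella typhosa LPS (200 ng/mL final) for 24 h. PBS added, plates centrifuged, supernatant MCP-1 quantified by MesoScale Discovery immunoassay.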

[8] = Fraction unbound in Wistar Han rat at 1 mg/kg, iv measured upto 4 hrs by LC-MS/MS analysis; format: ADME, organism-based
In short: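 Control Wistar Han rat blood dialyzed against PBS by rapid equilibrium dialysis, 4 h at 37 °C, compound at 200 and 1000 ng/mL; matrix-matched aliquots analysed by LC-MS/MS; unbound fraction from buffer/blood peak area ratios, mean of the two concentrations.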

[9] = target: T2, Bromodomain-containing protein 3 (Homo sapiens, UniProt Q15059); test: Inhibition of 6His-Thr-BRD3 (1 to 435 residues) BD2 domain Y348A or Y73A mutant (unknown origin) incubated for 30 mins by TR-FRET assay
Target sequence in this assay (Q15059 2-726 limits assumed): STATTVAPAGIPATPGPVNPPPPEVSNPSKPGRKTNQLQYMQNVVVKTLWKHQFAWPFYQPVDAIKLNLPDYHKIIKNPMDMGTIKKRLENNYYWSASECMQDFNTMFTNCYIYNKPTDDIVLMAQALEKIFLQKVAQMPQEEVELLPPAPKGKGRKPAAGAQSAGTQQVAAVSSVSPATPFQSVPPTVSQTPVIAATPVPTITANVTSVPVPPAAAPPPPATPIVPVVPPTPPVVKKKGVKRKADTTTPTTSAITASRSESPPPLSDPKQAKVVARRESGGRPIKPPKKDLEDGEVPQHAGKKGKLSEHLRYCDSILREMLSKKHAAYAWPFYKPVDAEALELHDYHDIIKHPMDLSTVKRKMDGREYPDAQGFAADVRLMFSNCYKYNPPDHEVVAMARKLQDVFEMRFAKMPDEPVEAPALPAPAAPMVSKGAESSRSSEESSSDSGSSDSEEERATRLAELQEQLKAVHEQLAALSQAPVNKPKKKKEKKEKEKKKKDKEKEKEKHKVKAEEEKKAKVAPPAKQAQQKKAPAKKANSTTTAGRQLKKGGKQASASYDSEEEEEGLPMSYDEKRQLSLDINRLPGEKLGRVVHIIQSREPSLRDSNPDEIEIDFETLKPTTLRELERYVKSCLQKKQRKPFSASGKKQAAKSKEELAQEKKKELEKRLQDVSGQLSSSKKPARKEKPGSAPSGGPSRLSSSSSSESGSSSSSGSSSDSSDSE

[10] = target: Bromodomain-containing protein 4 (Homo sapiens, UniProt O60885, Y97A); test: Inhibition of 6His-Thr-BRD4 (1 to 477 residues) BD1 Y97A mutant (unknown origin) incubated for 30 mins by TR-FRET assay
[11] = Inhibition of LPS-induced MCP1 production in PBMC (unknown origin); format: functional, tissue-based
[12] = AUC in Wistar Han rat at 1 mg/kg, iv measured upto 7 hrs by LC-MS/MS analysis; format: ADME, organism-based; set-up: route intravenous, dose 1 mg/kg, time <=7; settings: in vivo; in short: as §2
[13] = target: T1, Bromodomain-containing protein 2; test: Inhibition of 6His-Thr-BRD2 (1 to 473 residues) BD1 domain (unknown origin) incubated for 30 mins by TR-FRET assay
[14] = target: Bromodomain-containing protein 4 (Homo sapiens, UniProt O60885, Y390A); test: Inhibition of 6His-Thr-BRD4 (1 to 477 residues) BD2 domain Y390A mutant (unknown origin) incubated for 30 mins by TR-FRET assay
Homo sapiens = species: Homo sapiens; test: Selectivity index, ratio of pIC50 of BRD4 BD1 (unknown origin) to pIC50 of BRD4 BD2 (unknown origin)
[15] = Unbound clearance in Wistar Han rat at 1 mg/kg, iv measured upto 7 hrs by LC-MS/MS analysis; format: ADME, organism-based; settings: in vivo
[16] = Clearance in Wistar Han rat at 1 mg/kg, iv measured upto 7 hrs by LC-MS/MS analysis; format: ADME, organism-based; settings: in vivo; in short: as §2
[17] = Metabolic stability in human Hepatocyte assessed as intrinsic clearance at 0.5 uM incubated for 120 mins by LC-MS/MS analysis; format: ADME, tissue-based; settings: hepatocytes, 2 h
[18] = Solubility of compound by CLND assay; format: physicochemical
[19] = target: T2, Bromodomain-containing protein 3; test: Inhibition of 6His-Thr-BRD3 (1 to 435 residues) BD1 domain (unknown origin) incubated for 30 mins by TR-FRET assay
Target sequence in this assay (Q15059 whole entry, the tested form may be a part): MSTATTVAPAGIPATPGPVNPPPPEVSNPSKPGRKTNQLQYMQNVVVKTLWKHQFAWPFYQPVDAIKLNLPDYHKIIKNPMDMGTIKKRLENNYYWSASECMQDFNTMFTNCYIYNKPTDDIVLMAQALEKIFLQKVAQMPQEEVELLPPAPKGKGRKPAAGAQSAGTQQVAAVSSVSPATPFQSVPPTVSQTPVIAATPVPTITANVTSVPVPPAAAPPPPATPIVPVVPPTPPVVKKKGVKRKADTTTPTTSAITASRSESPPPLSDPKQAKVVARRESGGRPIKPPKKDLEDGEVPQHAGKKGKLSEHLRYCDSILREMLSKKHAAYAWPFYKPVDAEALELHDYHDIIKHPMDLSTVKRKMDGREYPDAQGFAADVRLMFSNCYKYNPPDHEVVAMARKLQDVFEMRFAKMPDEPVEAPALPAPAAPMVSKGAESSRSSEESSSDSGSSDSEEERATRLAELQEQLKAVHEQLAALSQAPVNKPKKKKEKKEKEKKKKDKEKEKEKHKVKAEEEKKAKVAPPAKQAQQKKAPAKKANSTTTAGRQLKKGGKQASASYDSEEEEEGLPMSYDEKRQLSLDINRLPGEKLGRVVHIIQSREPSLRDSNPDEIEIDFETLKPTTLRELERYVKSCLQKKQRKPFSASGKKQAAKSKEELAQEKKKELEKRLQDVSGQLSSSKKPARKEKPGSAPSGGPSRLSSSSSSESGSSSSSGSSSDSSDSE

[20] = Permeability of compound; format: ADME; settings: not told; read-out: permeability
Albumin = Albumin (Homo sapiens, UniProt P02768); test: Binding affinity to human serum albumin; format: ADME; settings: isolated protein
Sequence of Albumin (P02768 whole entry): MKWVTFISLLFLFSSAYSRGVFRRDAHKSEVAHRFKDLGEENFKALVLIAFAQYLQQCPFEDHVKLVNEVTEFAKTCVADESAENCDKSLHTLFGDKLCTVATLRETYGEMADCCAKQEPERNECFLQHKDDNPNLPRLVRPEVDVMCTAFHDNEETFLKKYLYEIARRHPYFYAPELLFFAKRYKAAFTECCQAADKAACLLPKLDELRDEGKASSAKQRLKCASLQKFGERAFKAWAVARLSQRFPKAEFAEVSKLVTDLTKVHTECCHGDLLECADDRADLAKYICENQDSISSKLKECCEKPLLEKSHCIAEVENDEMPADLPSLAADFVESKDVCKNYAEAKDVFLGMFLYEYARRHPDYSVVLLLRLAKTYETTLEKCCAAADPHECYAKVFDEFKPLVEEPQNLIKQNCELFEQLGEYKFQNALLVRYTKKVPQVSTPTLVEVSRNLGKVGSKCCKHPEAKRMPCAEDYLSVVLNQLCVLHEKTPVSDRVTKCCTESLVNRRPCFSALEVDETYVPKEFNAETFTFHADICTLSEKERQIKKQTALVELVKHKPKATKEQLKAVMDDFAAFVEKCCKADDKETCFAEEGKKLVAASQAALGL
In short: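 Chromatographic binding on chemically bonded HSA column (50 × 3 mm), 1.8 mL/min; mobile phase 50 mM ammonium acetate pH 7.4 with 2-propanol gradient (0−30% over 3 min, hold to 6 min, back to 0%); gradient retention time recorded.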

[21] = target: T3, Bromodomain testis-specific protein (Homo sapiens, UniProt Q58F21); test: Inhibition of 6His-FLAG-Tev-BRDT (1 to 397 residues) BD2 domain Y309A or Y66A mutant (unknown origin) incubated for 30 mins by TR-FRET assay
[22] = target: T3, Bromodomain testis-specific protein; test: Inhibition of 6His-FLAG-Tev-BRDT (1 to 397 residues) BD1 domain (unknown origin) incubated for 30 mins by TR-FRET assay

T1 sequence (P25440 whole entry, the tested form may be a part): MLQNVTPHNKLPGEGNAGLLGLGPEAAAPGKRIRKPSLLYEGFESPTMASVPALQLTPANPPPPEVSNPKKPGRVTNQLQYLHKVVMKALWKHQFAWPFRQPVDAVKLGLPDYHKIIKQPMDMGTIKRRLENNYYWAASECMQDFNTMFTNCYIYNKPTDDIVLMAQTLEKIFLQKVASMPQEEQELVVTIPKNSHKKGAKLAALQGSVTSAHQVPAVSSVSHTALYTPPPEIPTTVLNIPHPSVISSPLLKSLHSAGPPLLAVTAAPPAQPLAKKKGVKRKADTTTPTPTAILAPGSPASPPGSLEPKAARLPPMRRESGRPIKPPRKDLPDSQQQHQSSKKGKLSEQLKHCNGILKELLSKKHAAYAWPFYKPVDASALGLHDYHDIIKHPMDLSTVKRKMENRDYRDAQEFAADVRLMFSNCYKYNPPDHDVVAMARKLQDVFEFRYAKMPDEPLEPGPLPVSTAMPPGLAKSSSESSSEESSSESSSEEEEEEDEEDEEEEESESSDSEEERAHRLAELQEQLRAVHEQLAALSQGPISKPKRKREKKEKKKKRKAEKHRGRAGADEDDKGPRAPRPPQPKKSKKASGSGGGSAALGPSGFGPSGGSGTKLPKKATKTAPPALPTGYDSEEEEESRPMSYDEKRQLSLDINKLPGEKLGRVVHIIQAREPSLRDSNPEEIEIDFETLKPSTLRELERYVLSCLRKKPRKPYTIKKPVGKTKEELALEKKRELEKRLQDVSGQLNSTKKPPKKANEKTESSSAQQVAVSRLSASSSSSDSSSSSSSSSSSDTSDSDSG

Which results are given for C[C@H](Oc1ccc(C(=O)NC2CC2)cc1-c1cn(C)nn1)c1ccccn1?
pIC50 [1]: 6.6; bioavailability [2]: 32%; Vd [3]: 1.8 L/kg; IC50 [4]: 39.8 µM; AUC/dose [5]: 23 kg·min/L; half-life [6]: 99 min; CLH [7]: < 0.8 mL/min/g; IC50 (Blood): 0.398 µM; fraction unbound at 4 h [8]: 0.76; pIC50 [9]: 7.1; IC50 [10]: 5.01 µM; IC50 [11]: 0.0158 µM; AUC at 7 h [12]: 1.18 µg·h/mL; IC50 [13]: 39.8 µM; IC50 [14]: 0.0501 µM; Ratio pIC50 (Homo sapiens): 100; CL free [15]: 1.14 L/h/kg; clearance [16]: 0.84 L/h/kg; CLH [17]: < 0.45 mL/min/g; solubility kinetic [18]: 0.145 mg/mL (≈ 399 µM); IC50 [19]: 12.6 µM; Papp [20]: 150 nm/s; Activity (Albumin): 84%

For CCNC(=O)c1cc(Cc2cccc3[nH]ccc23)nc(-c2cn(C)nn2)c1, which pIC50 [1] is on record?
Its pIC50 is 7.3.

And the bioavailability [2]?
The bioavailability was 31%.

What about the Vd [3] of the same compound?
The Vd was 1.1 L/kg.

What about the IC50 [4] of the same compound?
The IC50 was 31.6 µM.

What about the AUC/dose [5] of the same compound?
The AUC/dose was 15 kg·min/L.

What about the half-life [6] of the same compound?
Its half-life is 52.2 min.

What about the pIC50 [21] of the same compound?
The pIC50 was 7.3.

What about the CLH [7] of the same compound?
Its CLH is 1.98 mL/min/g.

What about the IC50 (Blood) of the same compound?
The IC50 was 0.398 µM.

What about the pIC50 [9] of the same compound?
Its pIC50 is 7.5.

And the IC50 [10]?
The IC50 was 10 µM.

And the IC50 [11]?
Its IC50 is 0.0251 µM.

And the AUC at 7 h [12]?
Its AUC at 7 h is 0.778 µg·h/mL.

And the IC50 [13]?
The IC50 was 25.1 µM.

What about the IC50 [14] of the same compound?
Its IC50 is 0.0316 µM.

And the Ratio pIC50 (Homo sapiens)?
Its Ratio pIC50 is 315.

What about the CL free [15] of the same compound?
Its CL free is 12.3 L/h/kg.

And the clearance [16]?
Its clearance is 1.26 L/h/kg.

And the CLH [17]?
Its CLH is < 0.45 mL/min/g.

And the solubility kinetic [18]?
Its solubility kinetic is ≥ 0.148 mg/mL.

And the IC50 [19]?
Its IC50 is 31.6 µM.

And the Papp [20]?
Its Papp is 300 nm/s.

What about the Activity (Albumin) of the same compound?
The Activity was 90%.

And the IC50 [22]?
The IC50 was 25.1 µM.

Which pIC50 [1] does the source give for CCNC(=O)c1ccc(OCc2cccc(C)n2)c(-c2cn(C)nn2)c1 here?
Its pIC50 is 5.8.

And the bioavailability [2]?
The bioavailability was 59%.

And the Vd [3]?
Its Vd is 0.7 L/kg.

And the IC50 [4]?
Its IC50 is > 50.1 µM.

What about the AUC/dose [5] of the same compound?
The AUC/dose was 30 kg·min/L.

And the half-life [6]?
The half-life was 27 min.

And the pIC50 [21]?
Its pIC50 is 6.4.

What about the CLH [7] of the same compound?
The CLH was 1.09 mL/min/g.

And the IC50 (Blood)?
Its IC50 is 2.51 µM.

And the fraction unbound at 4 h [8]?
Its fraction unbound at 4 h is 0.19.

What about the pIC50 [9] of the same compound?
The pIC50 was 6.5.

What about the IC50 [10] of the same compound?
Its IC50 is 50.1 µM.

What about the IC50 [11] of the same compound?
Its IC50 is 0.251 µM.

What about the AUC at 7 h [12] of the same compound?
The AUC at 7 h was 0.873 µg·h/mL.

What about the IC50 [13] of the same compound?
Its IC50 is > 50.1 µM.

And the IC50 [14]?
Its IC50 is 0.251 µM.

And the Ratio pIC50 (Homo sapiens)?
The Ratio pIC50 was 200.

And the CL free [15]?
The CL free was 6.12 L/h/kg.

And the clearance [16]?
The clearance was 1.14 L/h/kg.

And the CLH [17]?
Its CLH is 1.18 mL/min/g.

What about the solubility kinetic [18] of the same compound?
The solubility kinetic was ≥ 0.137 mg/mL.

And the IC50 [19]?
Its IC50 is > 50.1 µM.

And the Papp [20]?
The Papp was 470 nm/s.

And the Activity (Albumin)?
The Activity was 84%.

And the IC50 [22]?
Its IC50 is > 50.1 µM.

From ChEMBL document CHEMBL4834404, “Template-Hopping Approach Leads to Potent, Selective, and Highly Soluble Bromo and Extraterminal Domain (BET) Second Bromodomain (BD2) Inhibitors” (J Med Chem, 2021)
